A word on the Kd: it is a measure of binding affinity in units of concentration.

The target of the experiment is T1, Vitamin D3 receptor A (Danio rerio, UniProt Q9PTN2).
T1 sequence (Q9PTN2 whole entry): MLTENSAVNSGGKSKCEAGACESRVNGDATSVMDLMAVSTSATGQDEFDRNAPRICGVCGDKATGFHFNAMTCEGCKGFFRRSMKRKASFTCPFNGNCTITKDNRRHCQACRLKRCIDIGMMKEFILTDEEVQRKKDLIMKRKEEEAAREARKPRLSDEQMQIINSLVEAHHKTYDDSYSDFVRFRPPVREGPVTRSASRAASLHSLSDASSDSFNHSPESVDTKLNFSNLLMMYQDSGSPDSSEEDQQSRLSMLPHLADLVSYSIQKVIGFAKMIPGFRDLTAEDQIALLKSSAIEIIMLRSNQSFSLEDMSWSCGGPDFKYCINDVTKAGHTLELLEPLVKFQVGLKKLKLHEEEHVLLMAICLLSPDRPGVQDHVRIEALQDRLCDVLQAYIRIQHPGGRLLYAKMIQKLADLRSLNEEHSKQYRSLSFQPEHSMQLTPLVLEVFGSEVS
In words: Agonist activity at zebrafish VDR LBD assessed as binding affinity to TAMRA-labeled SRC-1 peptide by fluorescence anisotropy assay. The method, boiled down: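 Titrations were run in the presence of ligand, and peptide recruitment was monitored by fluorescence anisotropy to derive kd.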
Background: Fluorescence polarisation rises when a labelled molecule tumbles more slowly, as on binding a larger partner.
Consider `C=C1/C(=C\C=C2/CCC[C@]3(C)[C@@H](C(CCCC(C)(C)O)CCCC(C)(C)O)CC[C@@H]23)C[C@H](O)C[C@H]1O`, for which the “Kd” value is 3.3 µM. The figure for `[2H]C([2H])([2H])C(O)(CCC[C@@H](CC#CC(O)(C(F)(F)F)C(F)(F)F)[C@H]1CC[C@H]2/C(=C/C=C3C[C@H](O)C[C@@H](O)C3)CCC[C@]12C)C([2H])([2H])[2H]` is 1.8 µM; for `[2H]C([2H])([2H])C(O)(CCC[C@H](CC#CC(O)(C(F)(F)F)C(F)(F)F)[C@H]1CC[C@H]2/C(=C/C=C3C[C@H](O)C[C@@H](O)C3)CCC[C@]12C)C([2H])([2H])[2H]` it is 1.8 µM.

These data come from BindingDB's records for doi:10.1039/c1md00059d (Centre National De La Recherche Scientifique, 2011).
